The record followed here is ChEMBL document CHEMBL4477216, “Discovery and Optimization of Small Molecule Splicing Modifiers of Survival Motor Neuron 2 as a Treatment for Spinal Muscular Atrophy” (J Med Chem, 2016).

The species named for data set [1] is Homo sapiens. Kind of data set: Inhibition of mRNA splicing of human SMN2 exon 7 transfected in HEK293H cells assessed as compound concentration required to increase full-length SMN2 mRNA level by 1.5 times after 24 hrs by RT-qPCR analysis. The data set is classed as cell-based. In short, it runs like this:
(§1)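 HEK293H cells stably carrying the SMN2 minigene (exon 6 to 5' exon 8 fused to firefly luciferase) were plated and held for 6 h, then treated 24 h in duplicate at varying concentrations (0.5% DMSO). Full-length minigene mRNA and GAPDH were quantified by TaqMan RT-qPCR using actual PCR efficiencies. Results were normalized to GAPDH and DMSO and expressed as fold change versus DMSO.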

The species named for data set [2] is Homo sapiens. The experiment in a line: Inhibition of mRNA splicing of human SMN2 exon 7 transfected in HEK293H cells assessed as maximum fold of increase in full-length SMN2 mRNA level after 24 hrs by RT-qPCR analysis relative to control. The data set is classed as cell-based. In short, it runs like this: as §1
Data set [3] is filed under the species Homo sapiens. Kind of data set: Inhibition of mRNA splicing of human SMN2 exon 7 transfected in HEK293H cells assessed as compound concentration required to increase full-length SMN2 mRNA level by 1.5 times after 24 hrs by RT-qPCR analysis relative to GAPDH. In kind it is cell-based. In short, it runs like this:
as §1
On the technique in general: In qPCR the cycle at which signal appears reflects the starting amount.

The species named for data set [4] is Homo sapiens. The experiment in a line: Inhibition of mRNA splicing of human SMN2 exon 7 transfected in HEK293H cells assessed as maximum fold of increase in full-length SMN2 mRNA level after 24 hrs by RT-qPCR analysis relative to GAPDH. The data set is classed as cell-based. In short, it runs like this: as §1
For data set [5], the species on record is Homo sapiens. The experiment in a line: Inhibition of mRNA splicing of SMN2 exon 7 in GM03813 fibroblasts derived from SMA patient assessed as maximum fold increase of SMN protein level by 1.5 times after 24 hrs by HTRF assay relative to control. For orientation: In TR-FRET formats the signal depends on donor and acceptor labels being close together.
The species entered for data set [6] is Homo sapiens. Kind of data set: Inhibition of mRNA splicing of SMN2 exon 7 in GM03813 fibroblasts derived from SMA patient assessed as compound concentration required to increase SMN protein level by 1.5 times after 24 hrs by HTRF assay.
Data set [7] in a line: AUC (0 to 6 hrs) in Sprague-Dawley rat at 10 mg/kg, po. The data set is classed as ADME, organism-based. Details: dose 10 mg/kg, time < 6 hr, route oral. The note with it: in vivo. In short, it runs like this:
(§2)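 Male Sprague-Dawley rats got a single oral 10 mg/kg dose as a suspension in 0.5% hydroxypropyl methylcellulose with 0.1% Tween-80. Plasma was sampled at several time points up to 6 h post dose to give AUC0-6h. Total brain concentration was taken at 6 h to give the brain/plasma ratio.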

Data set [8] is described as follows: Efflux ratio of apparent permeability from basolateral to apical over apical to basolateral side in human Caco2 cells. The data set is classed as ADME, cell-based. The note with it: Caco-2. In short, it runs like this:
(§3)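 Bidirectional permeability was measured across a Caco-2 cell monolayer. Papp was reported, and efflux was expressed as the B-A/A-B ratio.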
On the technique in general: Passage across Caco-2 layers is used to estimate intestinal permeability.

Data set [9] can be described thus: Apparent permeability in human Caco2 cells. The data set is classed as ADME, cell-based. As to conditions: Caco-2. In short, it runs like this: as §3
Data set [10] can be described thus: Ratio of drug level in brain to plasma of Sprague-Dawley rat at 10 mg/kg, po measured at 6 hrs. The data set is classed as ADME, organism-based. The note with it: brain and plasma, read-out: BPR. In short, it runs like this:
as §2

A short description of data set [11]: Protein binding in human plasma. In kind it is ADME, cell-free. As to conditions: read-out: PPB (converted).

On to `O=c1oc2cc(N3CCOCC3)ccc2cc1-c1nc2ccccc2o1`, for which the EC1.5 in [1] and in [3] was more than 32 µM throughout. In addition, the fold change (FC) in data set [2] was 1.1; in [4], 1.

For the compound `O=c1oc2cc(N3CCNCC3)ccc2cc1-c1nc2ccccc2o1`, the figures for the EC1.5 in data set [1], in data set [6] and in [3] were 10 µM, more than 10000 nM and 8.7 µM, respectively. Further, the fold change (FC) in data set [5] stood at 1; in data set [2] it was 7; in data set [4], 25.

`Cc1cn2cc(-c3cc4ccc(N5CCN(C)CC5)cc4oc3=O)nc2c(C)n1` had an AUC(0-t) at 6 h in data set [7] of 530 ng·h/mL. The EC1.5 was determined as 31 nM in data set [6] and 0.018 µM in data set [3]. Further, in data set [8], the efflux ratio was 1.1. For the same compound, the Papp in data set [9] worked out at 1.4 ×10⁻⁶ cm/s. The Kp at 6 h in data set [10] came out at 0.7. For the same compound, in data set [11], the fraction unbound was 0.03.

For `O=c1oc2cc(N3CCCCC3)ccc2cc1-c1nc2ccccc2o1`, the EC1.5 in data set [1] and in [3] was more than 32 µM throughout. The fold change (FC) in data set [2] and in data set [4] was 1 throughout.

Regarding `Cc1cn2nc(-c3cc(=O)n4cc(N5CCNCC5)ccc4n3)cc2c(C)n1`, in data set [7], the exposure AUC(0-t) at 6 h was 380 ng·h/mL. For the same compound, the EC1.5 in data set [6] is 31 nM; in data set [3], 0.006 µM. In addition, in data set [8], the efflux ratio came out at 2.8. Besides, in data set [9], the Papp was found to be 14 ×10⁻⁶ cm/s. Besides, the Kp at 6 h in [10] was less than 0.1. For the same compound, in [11], the fraction unbound was 0.3.

With `CN(C)c1ccc2cc(-c3nc4ccccc4o3)c(=O)oc2c1`, the EC1.5 is more than 32 µM in [1] and 22 µM in data set [3]. For the same compound, the fold change (FC) was 1.2 in data set [2] and 1.5 in data set [4].

Broadly, the AUC(0-t) is exposure summed from dosing to a finite time, without extrapolation to infinity. Lower therefore signals low exposure. A word on the efflux ratio: it is the permeability from basolateral to apical divided by that in the opposite direction, in the common usage. The Papp is the rate of passage across a membrane or cell layer, normalised by area and donor concentration.
